IDH1 mut inh: blocks human IDH1 R132H reductase activity | O75874 | diaphorase/resazurin fluorescence, 60 min | inhibition, % at 10 µM | hit rate 0.18% among 70,000; in the data active means inhibition above about 34%; inconclusive means no clear call, values can overlap the other calls; inactive means below about 11%;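 further: 0% = DMSO and 100% = no enzyme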
GASC1 inh: blocks human GASC-1 (KDM4C) demethylase activity | AID 720574 | inhibition, % at 12.5 µM | hit rate 0.15% among 96,000 | GST-KDM4C 2-372, H3K9me3 peptide, LANCE TR-FRET | Q9H3R0;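 active means mean replicate inhibition above about 25%, with at least 55% of replicates also reaching it, limit read from the data, passing the limit was not always enough; inconclusive means only one of those two conditions met; inactive means neither condition met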
Target sequence (Q9H3R0 2-372 limits assumed): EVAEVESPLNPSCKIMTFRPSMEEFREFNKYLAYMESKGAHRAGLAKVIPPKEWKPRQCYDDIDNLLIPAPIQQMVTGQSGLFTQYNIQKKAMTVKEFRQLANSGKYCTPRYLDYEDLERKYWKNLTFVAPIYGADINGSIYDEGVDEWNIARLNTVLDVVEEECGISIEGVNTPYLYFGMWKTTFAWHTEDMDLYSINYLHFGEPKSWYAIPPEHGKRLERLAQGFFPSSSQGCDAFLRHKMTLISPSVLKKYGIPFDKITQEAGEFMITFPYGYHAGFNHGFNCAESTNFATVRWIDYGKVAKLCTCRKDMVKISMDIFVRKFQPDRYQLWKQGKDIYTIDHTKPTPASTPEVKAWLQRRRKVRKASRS
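Compound: one test concentration per compound; Material: GST-GASC-1 enzyme fragment 2-372; Amount: GASC-1 enzyme at 10 nM final in reaction; Also added: H3K9me3 peptide substrate, Fe(II), 2-oxoglutarate; Technique: LANCE TR-FRET; Times: 30 min demethylation and 1 h detection at room temperature.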
T cruzi growth-1: inhibitors of T. cruzi proliferation; T. cruzi beta-gal in NIH3T3, GalScreen luminescence, 90 h; inhibition, % at 8.34 µM; hit rate 5.9% among 77,000; AID 624255;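 active means mean inhibition above about 93%, with at least 55% of replicates each passing it, limit read from the data, passing the limit was not always enough; inconclusive means only one of those two conditions holds; inactive means neither condition holds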
T cruzi growth-2: inhibitors of T. cruzi proliferation. hit rate 72% among 5,600. T. cruzi beta-gal in NIH3T3, GalScreen luminescence, 90 h. shares compounds with T cruzi growth-1. inhibition, % at 8.35 µM. AID 651739;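 active means mean replicate inhibition above about 95% and at least 55% of replicates individually reaching it, limit read from the data; inconclusive means only one of the two criteria is met; inactive means neither criterion is met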
T cruzi growth-3: Trypanosoma cruzi proliferation inhibition; T. cruzi beta-gal in NIH3T3, GalScreen luminescence, 90 h; inhibition, % at 2.09 µM; hit rate 21% among 5,600; shares compounds with T cruzi growth-1; AID 651740;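 active means mean inhibition above about 95%, with at least 55% of replicates also reaching it, limit read from the data; inconclusive means meets just one of the two conditions; inactive means meets neither condition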;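 further: plate controls were neutral control median for no effect and positive control median for full effect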
3T3 cytotox: NIH/3T3 (mouse) viability loss | cytotoxicity (signal decrease), % at 8.35 µM | hit rate 14% among 5,600 | shares compounds with T cruzi growth-1 | NIH/3T3 viability, CellTiter-Glo ATP luminescence, 90 h;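 active means mean signal decrease across replicates above about 35% based on untreated-well scatter, with enough replicates individually passing, limit read from the data; inconclusive means no rule stated though some were filed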;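 further: 0% = median of neutral control wells and 100% = median of positive control wells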
3T3 cytotox 2: kills mouse NIH/3T3 fibroblasts. NIH/3T3 viability, CellTiter-Glo ATP luminescence, 90 h. shares compounds with T cruzi growth-1. inhibition, % at 24.9 µM. hit rate 56% among 5,600;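 active means mean loss of cell viability signal at or above a set limit, and enough replicates individually reaching it; inconclusive means meets only the mean limit or only the replicate share; inactive means meets neither condition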;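 further: 0% = median of neutral control wells and 100% = median of positive control wells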
The depositor's hits bear a star; ? = inconclusive; . = no result shown. The full list was thinned out, with hits kept by preference.

SMILES	IDH1 mut inh	GASC1 inh	T cruzi growth-1	T cruzi growth-2	T cruzi growth-3	3T3 cytotox	3T3 cytotox 2
Cc1ccccc1-c1nc2cc(NC(=O)COc3ccc(Br)cc3)ccc2o1	0.1	.	.	.	.	.	.
CC(C)NC(=O)Nc1ccc2c(c1)CC(=O)N([C@H](C)CO)C[C@H](C)[C@@H](CN(C)Cc1ccncc1)O2	12.8	-0.2	.	.	.	.	.
O=C(CSc1nnnn1-c1ccccc1F)N1c2ccccc2Sc2ccc(Cl)cc21	0.3	.	.	.	.	.	.
COc1ccccc1C#Cc1ccc2c(c1)[C@H]1[C@H](CCN1C(=O)c1ccccc1)[C@H](CO)N2	.	-2.2	100.3*	106.3*	84.0	30.5	82.7*
Cc1cc(Cl)c(S(=O)(=O)Nc2ccc(F)cc2)cc1OCC(N)=O	-0.1	.	.	.	.	.	.
C[C@@H]1CN([C@H](C)CO)C(=O)c2cc(C#Cc3ccccc3F)cnc2O[C@H]1CN(C)C(=O)c1ccc2c(c1)OCO2	-7.9	0.8	78.6	.	.	.	.
Cc1ccc(C(C)C)c(OCC(=O)Nc2ccccc2C#N)c1	-0.8	.	.	.	.	.	.
N#Cc1cccc(-c2ccc([C@@H]3[C@H]4CN(C(=O)Nc5cccc(F)c5)CCCCN4[C@H]3CO)cc2)c1	.	-1.4	92.8	.	.	.	.
CO[C@H](CN(C)S(=O)(=O)c1cccc(Cl)c1)[C@@H](C)CN([C@H](C)CO)S(=O)(=O)c1ccc(Cl)cc1	-0.2	-2.3	94.2	.	.	.	.
O=C(C1CCCC1)N1CCCCN2[C@@H](CO)[C@@H](c3ccc(C#CC4CC4)cc3)[C@@H]2C1	.	.	92.9	.	.	.	.
O=C(C[C@@H]1C[C@H]2c3cc(NC(=O)Nc4ccccc4)ccc3O[C@H]2[C@H](CO)O1)NCc1cccc(F)c1	-0.7	0.1	103.8*	-26.0	-17.0	15.0	13.7
O=C(C[C@@H]1CC[C@@H]2[C@H](COC[C@@H](O)CN2C(=O)Nc2cccc(Cl)c2)O1)NCc1ccccc1F	.	-0.6	122.7*	97.3*	18.1	-5.1	38.4*
COc1ccc(S(=O)(=O)Nc2cccc3c2O[C@@H](CN(C)Cc2ccc(Cl)c(Cl)c2)[C@H](C)CN([C@@H](C)CO)C3=O)cc1	0.8	0.0	102.0*	110.5*	1.4	13.7	17.8
Cc1ccc(S(=O)(=O)Nc2ccc3c(c2)C(=O)N([C@H](C)CO)C[C@H](C)[C@@H](CN(C)Cc2ccc(Cl)c(Cl)c2)O3)cc1	.	-5.0	63.4	.	.	.	.
C[C@H](CO)N1C[C@H](C)[C@H](CN(C)Cc2ccncc2)Oc2cc(C#C[C@@H](C)O)ccc2S1(=O)=O	6.0	-0.6	90.9	.	.	.	.
COc1ccc(NC(=O)Nc2ccc3c(c2)C(=O)N([C@@H](C)CO)C[C@@H](C)[C@H](CN(C)Cc2ccc(Cl)c(Cl)c2)OCCCC[C@H](C)O3)cc1	1.7	0.7	97.4*	98.7*	102.5*	18.3	21.1
Cc1nnc(SCC(=O)Nc2cccc([N+](=O)[O-])c2)s1	-0.1	.	.	.	.	.	.
COc1ccc(S(=O)(=O)N2CC[C@@H]3[C@H]2c2cc(-c4ccccc4F)ccc2N(C)[C@H]3CO)cc1	.	-8.7	56.1	.	.	.	.
COc1ccc(S(=O)(=O)Nc2ccc3c(c2)C(=O)N([C@@H](C)CO)C[C@@H](C)[C@H](CN(C)Cc2ccc4c(c2)OCO4)OCCCC[C@H](C)O3)cc1	0.2	0.0	100.0*	109.4*	-2.0	11.3	65.5*
CC(C)CC#Cc1ccc2c(c1)O[C@H](CN(C)S(=O)(=O)c1ccc(F)cc1)[C@H](C)CN([C@H](C)CO)S2(=O)=O	-0.6	-1.2	.	.	.	.	.
COc1ccc(CN(C)C[C@H]2Oc3c(NC(=O)Nc4ccc(OC)cc4)cccc3C(=O)N([C@@H](C)CO)C[C@H]2C)cc1	1.7	-0.5	-26.7	.	.	.	.
COc1cccc(C#Cc2ccc([C@@H]3[C@H](C#N)N(C(=O)C4CC4)[C@H]3CO)cc2)c1	.	-2.0	?	93.8	111.6*	7.6	24.8*
C[C@H]1CCCCO[C@H](CN(C)S(=O)(=O)c2cccs2)[C@@H](C)CN([C@@H](C)CO)C(=O)c2cc(NC(=O)Nc3ccccc3)ccc2O1	-6.2	-1.2	107.1*	105.6*	36.4	3.4	27.4*
O=C(CSc1nc2ccccc2c(=O)[nH]1)Nc1ccc(F)cc1F	-0.1	.	.	.	.	.	.
O=C(Nc1nccs1)[C@@H]1[C@@H](CO)[C@@H]2Cn3c(cccc3=O)[C@@H]2N1C(=O)C1CCC1	.	1.2	101.4*	0.6	-13.1	2.8	1.2
C[C@@H]1CN([C@@H](C)CO)C(=O)Cc2cc(NC(=O)Nc3ccc(F)cc3)ccc2O[C@@H]1CN(C)Cc1ccncc1	18.0	.	76.2	.	.	.	.
Cc1ccc(C(=O)Nc2ccc(OCC(=O)O)cc2)cc1C	-0.2	.	.	.	.	.	.
C[C@@H]1CN([C@H](C)CO)S(=O)(=O)c2ccc(C#Cc3ccccn3)cc2O[C@H]1CN(C)Cc1cccc(F)c1	0.9	-10.6	121.2*	103.0*	85.9	?	80.8*
